Values after ≈ are worked out from the molar mass of the structure shown. Active and inactive are the calls of the source. The rule behind the calls is not given here.
Tests used:
Candida albicans = assay: Antifungal activity against Candida albicans NCIM 3100 after 72 hrs by broth micro-dilution method; format: functional
How it was run: (§1)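 Aqueous compound solutions, 2.5 to 20 mg/mL, 100 µL per 4 mm well in nutrient agar seeded from nutrient broth culture (1 cm3 broth with 9 cm3 agar at 45 °C). Plates incubated 72 h at 28 °C and clear-zone diameter measured. MIC taken from inhibition at four concentration levels. Duplicate, repeated twice, modal values. Amphotericin B standard.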

Aspergillus flavus = assay: Antifungal activity against Aspergillus flavus after 72 hrs by broth micro-dilution method; format: functional; how it was run: as §1
Bacillus subtilis = assay: Antibacterial activity against Bacillus subtilis after 72 hrs by broth micro-dilution method; format: functional
How it was run: (§2)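 Compounds dissolved in H2O and tested at 2.5, 5, 10 and 20 mg/mL. Each strain was seeded in 1 cm3 nutrient broth, mixed with 9 cm3 melted (45 °C) nutrient agar and poured; 4 mm wells were cut. 100 µL compound solution per well, incubated 72 h at 37 °C, and inhibition zone diameter measured. MIC derived from % inhibition at the four levels. Duplicate, repeated twice; modal values. Ampicillin reference.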

Staphylococcus aureus = assay: Antibacterial activity against Staphylococcus aureus ATCC 25923 after 72 hrs by broth micro-dilution method; format: functional; conditions: ATCC 25923, 72 h; how it was run: as §2
Escherichia coli = assay: Antibacterial activity against Escherichia coli ATCC 25922 after 72 hrs by broth micro-dilution method; conditions: ATCC 25922, 72 h
Pseudomonas aeruginosa = assay: Antibacterial activity against Pseudomonas aeruginosa ATCC 27853 after 72 hrs by broth micro-dilution method; conditions: ATCC 27853, 72 h

With `CCn1cc[n+](Cc2ccc(O)c(/C=N/[C@@H]3CCCC[C@H]3/N=C/c3cc(C[n+]4ccn(CC)c4)ccc3O)c2)c1.[Cl-].[Cl-]` (relative stereo) as the compound, how does the MIC (Candida albicans; NCIM 3100, 72 h) read?
The MIC was greater than 250 mg/L.

What about the MIC (Aspergillus flavus) of the same compound?
Its MIC is “inactive”.

And the MIC (Bacillus subtilis)?
Its MIC is 15.2 mg/L.

And the MIC (Staphylococcus aureus)?
The MIC was greater than 250 mg/L.

What about the MIC (Escherichia coli) of the same compound?
Its MIC is greater than 250 mg/L.

And the MIC (Pseudomonas aeruginosa)?
Its MIC is greater than 10000 mg/L.

For `Cc1[nH]cc[n+]1Cc1cc(/C=N/[C@@H]2CCCC[C@H]2/N=C/c2cc(C[n+]3cc[nH]c3C)cc(C(C)(C)C)c2O)c(O)c(C(C)(C)C)c1.[Cl-].[Cl-]` (relative stereo), which MIC (Candida albicans; NCIM 3100, 72 h) is on record?
Its MIC is 55.5 mg/L.

And the MIC (Aspergillus flavus)?
Its MIC is “inactive”.

What about the MIC (Bacillus subtilis) of the same compound?
Its MIC is 12.1 mg/L.

What about the MIC (Staphylococcus aureus) of the same compound?
Its MIC is 14.9 mg/L.

And the MIC (Escherichia coli)?
The MIC was 13.3 mg/L.

And the MIC (Pseudomonas aeruginosa)?
Its MIC is greater than 10000 mg/L.

With `CCn1cc[n+](Cc2cc(/C=N/[C@@H]3CCCC[C@H]3/N=C/c3cc(C[n+]4ccn(CC)c4)cc(C(C)(C)C)c3O)c(O)c(C(C)(C)C)c2)c1.[Cl-].[Cl-]` (relative stereo) as the compound, how does the MIC (Candida albicans; NCIM 3100, 72 h) read?
The MIC was greater than 250 mg/L.

And the MIC (Aspergillus flavus)?
The MIC was “inactive”.

And the MIC (Bacillus subtilis)?
Its MIC is 16 mg/L.

And the MIC (Staphylococcus aureus)?
Its MIC is 18.4 mg/L.

What about the MIC (Escherichia coli) of the same compound?
The MIC was greater than 250 mg/L.

And the MIC (Pseudomonas aeruginosa)?
Its MIC is greater than 10000 mg/L.

For `CCCCn1cc[n+](Cc2ccc(O)c(/C=N/[C@@H]3CCCC[C@H]3/N=C/c3cc(C[n+]4ccn(CCCC)c4)ccc3O)c2)c1.[Cl-].[Cl-]` (relative stereo), which MIC (Candida albicans; NCIM 3100, 72 h) is on record?
The MIC was greater than 250 mg/L.

And the MIC (Aspergillus flavus)?
Its MIC is “inactive”.

What about the MIC (Bacillus subtilis) of the same compound?
The MIC was 11.2 mg/L.

And the MIC (Staphylococcus aureus)?
The MIC was 16.2 mg/L.

What about the MIC (Escherichia coli) of the same compound?
The MIC was 16.7 mg/L.

What about the MIC (Pseudomonas aeruginosa) of the same compound?
The MIC was greater than 5000 mg/L.

`C[C@@H]1[C@H](O)[C@@H](C)/C=C/C=C/C=C/C=C/C=C/C=C/C=C/[C@H](O[C@@H]2O[C@H](C)[C@@H](O)[C@H](N)[C@@H]2O)C[C@@H]2O[C@](O)(C[C@@H](O)C[C@@H](O)[C@H](O)CC[C@@H](O)C[C@@H](O)CC(=O)O[C@H]1C)C[C@H](O)[C@H]2C(=O)O` [AMPHOTERICIN B] was tested. Which MIC (Candida albicans; NCIM 3100, 72 h) did it give?
The MIC was 80 mg/L (≈ 86.6 µM).

And the MIC (Aspergillus flavus)?
The MIC was 40 mg/L (≈ 43.3 µM).

For `CCCCn1cc[n+](Cc2cc(/C=N/[C@@H]3CCCC[C@H]3/N=C/c3cc(C[n+]4ccn(CCCC)c4)cc(C(C)(C)C)c3O)c(O)c(C(C)(C)C)c2)c1.[Cl-].[Cl-]` (relative stereo), which MIC (Candida albicans; NCIM 3100, 72 h) is on record?
Its MIC is 85.2 mg/L.

What about the MIC (Aspergillus flavus) of the same compound?
The MIC was “inactive”.

And the MIC (Bacillus subtilis)?
Its MIC is 16.4 mg/L.

What about the MIC (Staphylococcus aureus) of the same compound?
Its MIC is 16 mg/L.

What about the MIC (Escherichia coli) of the same compound?
The MIC was 12.2 mg/L.

What about the MIC (Pseudomonas aeruginosa) of the same compound?
Its MIC is greater than 5000 mg/L.

`Cc1[nH]cc[n+]1Cc1ccc(O)c(/C=N/[C@@H]2CCCC[C@H]2/N=C/c2cc(C[n+]3cc[nH]c3C)ccc2O)c1.[Cl-].[Cl-]` (relative stereo) was tested. Which MIC (Candida albicans; NCIM 3100, 72 h) did it give?
The MIC was greater than 250 mg/L.

What about the MIC (Aspergillus flavus) of the same compound?
Its MIC is “inactive”.

What about the MIC (Bacillus subtilis) of the same compound?
Its MIC is 17.5 mg/L.

And the MIC (Staphylococcus aureus)?
Its MIC is 17.6 mg/L.

What about the MIC (Escherichia coli) of the same compound?
Its MIC is 17.1 mg/L.

What about the MIC (Pseudomonas aeruginosa) of the same compound?
The MIC was greater than 10000 mg/L.

Which MIC (Candida albicans) does the source give for `CC1(C)S[C@@H]2[C@H](NC(=O)[C@H](N)c3ccccc3)C(=O)N2[C@H]1C(=O)O` [AMPICILLIN] here?
The MIC was “inactive”.

What about the MIC (Aspergillus flavus) of the same compound?
Its MIC is “inactive”.

What about the MIC (Bacillus subtilis) of the same compound?
The MIC was 20 mg/L (≈ 57.2 µM).

What about the MIC (Staphylococcus aureus) of the same compound?
The MIC was 12.5 mg/L (≈ 35.8 µM).

And the MIC (Escherichia coli)?
The MIC was 15 mg/L (≈ 42.9 µM).

And the MIC (Pseudomonas aeruginosa)?
Its MIC is greater than 1000 mg/L.
